In brackets after ≈: the same amount, converted by molar mass. Like-named read-outs stand apart in the source and are kept apart here.
Legend:
[1] = system: H1975 lung adenocarcinoma cells; experiment: MTT assay, H1975 cells; type: cell-based; conditions: Homo sapiens, NCI-H1975, 72 h, read-out: IC50 (μM) H1975
Outline: (§1)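 HT29, H1975, A549, MCF-7 and normal colon epithelial CCD841 cells were seeded at 5×10^5 cells/mL and grown 24 h. They were exposed to test compound at 0.5, 1.0, 2.0, 5.0 or 12.5 μM in DMEM for 24 h, then cultured a further 72 h. MTT (5 mg/mL solution) was added for 4 h at 37 °C and the formazan dissolved in DMSO. A490 was read. IC50 is given as mean ± s.d., n = 3.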

A549 lung cancer cells = experiment: MTT assay, A549 cells; type: cell-based; conditions: Homo sapiens, A549, 72 h, read-out: IC50 (μM) A549
Outline: as §1

[2] = system: MCF-7 breast cancer cells; experiment: MTT assay, MCF-7 cells; type: cell-based; conditions: Homo sapiens, MCF7, 72 h, read-out: IC50 (μM) MCF-7
Outline: as §1

HT29 colon cancer cells = experiment: MTT assay, HT29 cells; type: cell-based, human; conditions: for IC50: read-out: IC50 (μM) HT29
Outline: as §1

[3] = system: cleaved-caspase 3 in HT29 cells; experiment: Western blot, cleaved-caspase 3; type: cell-based, human; conditions: 1.0 and 5.0 μM, Western blotting
Outline: (§2)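 HT29 cells were cultured for 4 h in medium containing test compound at 1.0 or 5.0 μM, with the parent reference at 5.0 μM. Lysis was in RIPA buffer with protease and phosphatase inhibitors, 30 min on ice. Protein was quantified by BCA, and equal amounts were run on SDS-PAGE and transferred to PVDF. Band levels were expressed relative to β-actin.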

HT29 cells = experiment: Apoptosis assay, annexin V-FITC/PI flow cytometry; type: cell-based, human
Outline: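 HT29 cells were seeded at 2×10^4 cells per well and left overnight. They were treated with test compound at 1.0 or 5.0 μM (parent reference 5.0 μM) for 24 h, then kept another 72 h. Cells were harvested, washed in PBS and stained with annexin V-FITC/PI. Early plus late apoptotic cells were counted by flow cytometry. Results are mean ± SD of three separate assays.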

GPX4 in HT29 cells = experiment: Western blot, GPX4; type: cell-based, human; conditions: 1.0 or 5.0 μM, compared with CO
Outline: as §2

MMP of HT29 cells = experiment: Mitochondrial membrane potential with JC-1 dye; type: cell-based, human; conditions: 8h 5 μM
Bcl-2 in HT29 cells = experiment: Western blot, Bcl-2; type: cell-based, human; conditions: 1.0 and 5.0 μM, Western blotting
[4] = system: HT29, H1975, A549 and MCF-7 cancer cells; experiment: MTT assay, summary over the four cancer cell lines; type: cell-based, human; conditions: for IC50: Homo sapiens, read-out: IC50 against the four cancer cell lines
Outline: as §1

[5] = system: human normal colon epithelial cells (CCD841); experiment: MTT assay, normal CCD841 cells; type: cell-based
Outline: as §1

[6] = system: malondialdehyde (MDA) in HT29 cells; experiment: Lipid peroxidation; type: cell-based, human; conditions: compared with CO
Outline: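 HT29 cells were pretreated with or without ferrostatin-1 (1.0 μM) for 4 h. They were then exposed to test compound at 1.0 or 5.0 μM, with the parent reference at 5.0 μM. Lipid peroxidation was quantified as malondialdehyde with an MDA assay kit. Results are mean ± SD, n = 3.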

logP by UV method = type: physicochemical
[7] = Water solubility by UV method; type: physicochemical; conditions: thermodynamic from solid
Outline: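 For a UV calibration curve, absorbance was measured at five concentrations of each compound in methanol/water (1:1, v/v). Excess solid compound was left standing in water for 2 h, then filtered. Absorbance of the filtrate was read and converted to concentration using the curve, giving water solubility.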

ROS levels in HT29 cells = experiment: Intracellular ROS detection with DCFH-DA probe; type: cell-based, human; conditions: 12 h, CO 5.0 μM, 8h 1.0 or 5.0 μM
Outline: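 HT29 cells (about 1×10^4 per well) were exposed to test compound at 1.0 or 5.0 μM for 12 h, with the parent reference at 5.0 μM. DCFH-DA (10 μM) was added for 30 min. DCF green fluorescence (λex 488 nm, λem 500–550 nm) was imaged by confocal microscopy. Results are mean ± SD of three separate assays.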

H2AX in HT29 cells = experiment: Western blot, H2AX; type: cell-based, human; conditions: Western blotting
Outline: as §2

GSH level in HT29 cells = experiment: GSH level assay; type: cell-based, human; conditions: 24 h, 1.0 or 5.0 μM, compared with CO
Outline: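 HT29 cells were exposed for 24 h to test compound at 1.0 or 5.0 μM, with the parent reference at 5.0 μM. Cells were harvested and counted. Glutathione was measured with a QuantiChrome glutathione assay kit. Results are mean ± SD, n = 3.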

SMILES	IC50 [1] [µM]	IC50 (A549 lung cancer cells) [µM]	IC50 [2] [µM]	IC50 (HT29 colon cancer cells; Homo sapiens, HT-29, 72 h) [µM]	logP (logP by UV method)	solubility at 2 h [7] [µg/mL]	further results
O=C(NCCNCCO)c1cc2c3ccccc3n3c(=O)ccc(n1)c23 [8d, N-(2-((2-Hydroxyethyl)amino)ethyl)-6-oxo-6H-indolo[3,2,1-de][1,5] naphthyridine-2-carboxamide]		4.2 ± 0.3		2.6 ± 0.2			
CCN(CC)CCCC(C)NC(=O)c1cc2c3ccccc3n3c(=O)ccc(n1)c23 (stereo not drawn) [8k, N-(5-(Diethylamino)pentan-2-yl)-6-oxo-6H-indolo[3,2,1-de][1,5]naphthyridine-2-carboxamide]	5.5 ± 0.7		3.8 ± 0.3	4.3 ± 0.5			
CN1CCN(C2CCN(c3ccc(NC(=O)c4cc5c6ccccc6n6c(=O)ccc(n4)c56)cc3)CC2)CC1 [8l, N-(4-(4-(4-Methylpiperazin-1-yl)piperidin-1-yl)phenyl)-6-oxo-6H-indolo[3,2,1-de][1,5]naphthyridine-2-carboxamide]	> 10	> 10	> 10	> 10			
COc1cccc2c1C(=O)c1c(O)c3c(c(O)c1C2=O)C[C@@](O)(C(=O)CO)C[C@@H]3O[C@H]1C[C@H](N)[C@H](O)[C@H](C)O1 [ADM, reference compound]							IC50 (HT29 colon cancer cells; HT29 cells, MTT, incubated for 72 h, mean ± s.d., n = 3): 2.6 ± 0.4 µM
CN(C)CCCNC(=O)c1cc2c3ccccc3n3c(=O)ccc(n1)c23 [8c, N-(3-(Dimethylamino)propyl)-6-oxo-6H-indolo[3,2,1-de][1,5]naphthyridine-2-carboxamide]	7.7 ± 0.8	4.8 ± 0.4	4.6 ± 0.5	4.1 ± 0.3			
O=c1ccc2nccc3c4ccccc4n1c23 [CO, Canthin-6-one, reference compound]	10.7 ± 1.2	7.6 ± 0.6	8.9 ± 0.9	8.6 ± 0.7	1.87	16.1 ± 1 (≈ 73.1 µM)	percentage of apoptotic cells (early + late) (HT29 cells; 5.0 μM): 22.68%; IC50 [4]: 7.6 to 10.7 µM; intracellular ROS level (DCFH-DA fluorescence) (ROS levels in HT29 cells): weak fluorescence signal; increase of H2AX expression (H2AX in HT29 cells; 5.0 μM): approximately 1.3 fold

More lines, main results first:

IC50 [1] [µM]	IC50 (A549 lung cancer cells) [µM]	IC50 [2] [µM]	IC50 (HT29 colon cancer cells; Homo sapiens, HT-29, 72 h) [µM]	logP (logP by UV method)	solubility at 2 h [7] [µg/mL]	SMILES	further results
7.5 ± 0.6	3.2 ± 0.2	3.8 ± 0.3	2.9 ± 0.4			CN(C)CCNC(=O)c1cc2c3ccccc3n3c(=O)ccc(n1)c23 [8b, N-(2-(Dimethylamino)ethyl)-6-oxo-6H-indolo[3,2,1-de][1,5]naphthyridine-2-carboxamide]	
	3.8 ± 0.5	4.7 ± 0.4	2.2 ± 0.3			CCN(CC)CCNC(=O)c1cc2c3ccccc3n3c(=O)ccc(n1)c23 [8a, N-(2-(Diethylamino)ethyl)-6-oxo-6H-indolo[3,2,1-de][1,5]naphthyridine-2-carboxamide]	
1.9 ± 0.3	1.3 ± 0.1	1.7 ± 0.2	1 ± 0.1	1.19	70.5 ± 3.6 (≈ 181 µM)	CN1CCN(CCNC(=O)c2cc3c4ccccc4n4c(=O)ccc(n2)c34)CC1 [8h, N-(2-(4-Methylpiperazin-1-yl)ethyl)-6-oxo-6H-indolo[3,2,1-de][1,5] naphthyridine-2-carboxamide]	cleaved-caspase 3 level [3]: remarkably led to cleavage of caspase-3; percentage of apoptotic cells (early + late) (HT29 cells; 1.0 μM): 31.55%; percentage of apoptotic cells (early + late) (HT29 cells; 5.0 μM): 45.14%; GPX4 expression (GPX4 in HT29 cells): markedly reduced; MMP (JC-1 red/green fluorescence) (MMP of HT29 cells): intracellular red fluorescence almost disappeared; Bcl-2 expression (Bcl-2 in HT29 cells): reduced the expression of antiapoptotic Bcl-2 protein in a dose-dependent manner; IC50 [4]: 1 to 1.9 µM; fold higher cytotoxicity than CO against the four cancer cells ([4]; vs CO, four cancer cell lines): 5–9 fold; IC50 ([5]; Homo sapiens, CCD-841, read-out: IC50 in normal cell line CCD841): 17.1 ± 2.5 µM; fold less cytotoxicity in CCD841 than in HT29 cells ([5]; IC50 CCD841 vs IC50 HT29): 17 fold; level of malondialdehyde (MDA), lipid peroxidation [6]: increased the level of malondialdehyde; intracellular ROS level (DCFH-DA fluorescence) (ROS levels in HT29 cells): Intense green fluorescence; fold lower IC50 than CO against HT29 cells (HT29 colon cancer cells; HT29 cells, vs CO): 8.6 fold; increase of H2AX expression (H2AX in HT29 cells; 1.0 μM): 2.4 fold; increase of H2AX expression (H2AX in HT29 cells; 5.0 μM): 3.2 fold; GSH level (GSH level in HT29 cells): markedly reduced
	2.1 ± 0.3	4.5 ± 0.6				O=C(NCCN1CCCC1)c1cc2c3ccccc3n3c(=O)ccc(n1)c23 [8e, 6-Oxo-N-(2-(pyrrolidin-1-yl)ethyl)-6H-indolo[3,2,1-de][1,5]naphthyridine-2-carboxamide]	
1.6 ± 0.1	2 ± 0.1	2.4 ± 0.2	1.7 ± 0.3	2.17	41.3 ± 4.5 (≈ 110 µM)	O=C(NCCN1CCCCC1)c1cc2c3ccccc3n3c(=O)ccc(n1)c23 [8f, 6-Oxo-N-(2-(piperidin-1-yl)ethyl)-6H-indolo[3,2,1-de][1,5]naphthyridine-2-carboxamide]	
3 ± 0.4	3.4 ± 0.3	4.6 ± 0.5	2.3 ± 0.3	1.38	60.4 ± 5.4 (≈ 168 µM)	CN1CCC(NC(=O)c2cc3c4ccccc4n4c(=O)ccc(n2)c34)CC1 [8i, N-(1-Methylpiperidin-4-yl)-6-oxo-6H-indolo[3,2,1-de][1,5]naphthyridine-2-carboxamide]	
	3.5 ± 0.4	5.9 ± 0.5				NC1CCC(NC(=O)c2cc3c4ccccc4n4c(=O)ccc(n2)c34)CC1 (stereo not drawn) [8j, N-(4-Aminocyclohexyl)-6-oxo-6H-indolo[3,2,1-de][1,5]naphthyridine-2-carboxamide]	

From paper PMC10468838 (ACS Omega, 2023)
